Experimental data reported in ChEMBL document CHEMBL1155483, “Anthranilic acid replacements in a niacin receptor agonist” (Bioorg Med Chem Lett, 2010).

test system: not listed separately; test: Half life in mouse plasma; assay type: ADME, organism-based; details: not given

Row | Structure (SMILES) | half-life [h]
1 | O=C(CCc1ccc(-c2ccc(O)cc2)cc1)NC1=C(C(=O)O)CC(c2cccnc2F)CC1 (stereo not drawn) | 1.8
2 | NC(Cc1nc(-c2ccc(F)cn2)no1)C(=O)NC1=C(C(=O)O)CCCC1 (stereo not drawn) | 14
3 | O=C(CCc1ccc(-c2ccc(O)cc2)cc1)Nc1ccccc1C(=O)O | 2.4
4 | C[C@H]1CC(NC(=O)CCc2nc(-c3ccc(O)cn3)no2)=C(C(=O)O)C[C@H]1c1cccc(F)c1 | 3.9
5 | O=C(CCc1nc(-c2ccc(O)cn2)no1)NC1=C(C(=O)O)CCCC1 | 1.3

test system: not listed separately; test: Cmax in rat plasma; assay type: ADME, organism-based; details: not given

Row | Structure (SMILES) | Cmax [µM]
6 | NC(Cc1nc(-c2ccc(F)cn2)no1)C(=O)NC1=C(C(=O)O)CC(c2cc(F)cc(F)c2)CC1 (stereo not drawn) | 3.8

test system: not listed separately; test: Volume of distribution at steady state in mouse plasma; assay type: ADME, organism-based; details: read-out: Vdss

Row | Structure (SMILES) | Vd [L/kg]
7 | O=C(CCc1ccc(-c2ccc(O)cc2)cc1)NC1=C(C(=O)O)CC(c2cccnc2F)CC1 (stereo not drawn) | 0.42
8 | NC(Cc1nc(-c2ccc(F)cn2)no1)C(=O)NC1=C(C(=O)O)CCCC1 (stereo not drawn) | 1.4
9 | O=C(CCc1ccc(-c2ccc(O)cc2)cc1)Nc1ccccc1C(=O)O | 0.78
10 | C[C@H]1CC(NC(=O)CCc2nc(-c3ccc(O)cn3)no2)=C(C(=O)O)C[C@H]1c1cccc(F)c1 | 0.76
11 | O=C(CCc1nc(-c2ccc(O)cn2)no1)NC1=C(C(=O)O)CCCC1 | 0.21

test system: not listed separately; test: Oral bioavailability in mouse plasma; assay type: ADME, organism-based; details: not given

Row | Structure (SMILES) | bioavailability [%]
12 | O=C(CCc1ccc(-c2ccc(O)cc2)cc1)NC1=C(C(=O)O)CC(c2cccnc2F)CC1 (stereo not drawn) | 12
13 | NC(Cc1nc(-c2ccc(F)cn2)no1)C(=O)NC1=C(C(=O)O)CCCC1 (stereo not drawn) | 87
14 | O=C(CCc1ccc(-c2ccc(O)cc2)cc1)Nc1ccccc1C(=O)O | 35
15 | C[C@H]1CC(NC(=O)CCc2nc(-c3ccc(O)cn3)no2)=C(C(=O)O)C[C@H]1c1cccc(F)c1 | 2
16 | O=C(CCc1nc(-c2ccc(O)cn2)no1)NC1=C(C(=O)O)CCCC1 | 13

test system: not listed separately; test: Oral bioavailability in rat plasma; assay type: ADME, organism-based; details: not given

Row | Structure (SMILES) | bioavailability [%]
17 | NC(Cc1nc(-c2ccc(F)cn2)no1)C(=O)NC1=C(C(=O)O)CC(c2cc(F)cc(F)c2)CC1 (stereo not drawn) | 44

test system: not listed separately; test: Volume of distribution at steady state in rat plasma; assay type: ADME, organism-based; details: read-out: Vdss

Row | Structure (SMILES) | Vd [L/kg]
18 | NC(Cc1nc(-c2ccc(F)cn2)no1)C(=O)NC1=C(C(=O)O)CC(c2cc(F)cc(F)c2)CC1 (stereo not drawn) | 2.4

biological target: Hydroxycarboxylic acid receptor 2 (Homo sapiens) (UniProt Q8TDS4); test: Displacement of [3H]niacin from human niacin receptor expressed in CHO-KI cells at 25 uM; assay type: cell-based; details: not given
Sequence (Q8TDS4 whole entry): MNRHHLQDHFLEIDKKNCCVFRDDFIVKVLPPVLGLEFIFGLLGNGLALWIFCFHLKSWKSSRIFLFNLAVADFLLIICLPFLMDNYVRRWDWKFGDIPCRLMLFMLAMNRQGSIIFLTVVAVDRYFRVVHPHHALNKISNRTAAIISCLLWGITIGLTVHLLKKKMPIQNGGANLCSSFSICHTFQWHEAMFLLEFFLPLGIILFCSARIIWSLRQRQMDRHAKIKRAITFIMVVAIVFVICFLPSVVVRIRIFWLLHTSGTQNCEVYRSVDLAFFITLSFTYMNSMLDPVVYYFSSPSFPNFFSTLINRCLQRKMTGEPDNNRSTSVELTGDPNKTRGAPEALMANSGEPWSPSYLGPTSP

Row | Structure (SMILES) | inhibition [%]
19 | N#CC1CCC(NC(=O)CCc2ccc3cc(O)ccc3c2)=C(C(=O)O)C1 (stereo not drawn) | 7

test system: not listed separately; test: Half life in rat plasma; assay type: ADME, organism-based; details: not given

Row | Structure (SMILES) | half-life [h]
20 | NC(Cc1nc(-c2ccc(F)cn2)no1)C(=O)NC1=C(C(=O)O)CC(c2cc(F)cc(F)c2)CC1 (stereo not drawn) | 4.8

test system: not listed separately; test: Clearance in mouse plasma; assay type: ADME, organism-based; details: not given

Row | Structure (SMILES) | clearance [mL/min/kg]
21 | O=C(CCc1ccc(-c2ccc(O)cc2)cc1)NC1=C(C(=O)O)CC(c2cccnc2F)CC1 (stereo not drawn) | 5.4
22 | NC(Cc1nc(-c2ccc(F)cn2)no1)C(=O)NC1=C(C(=O)O)CCCC1 (stereo not drawn) | 0.5
23 | O=C(CCc1ccc(-c2ccc(O)cc2)cc1)Nc1ccccc1C(=O)O | 8.7
24 | C[C@H]1CC(NC(=O)CCc2nc(-c3ccc(O)cn3)no2)=C(C(=O)O)C[C@H]1c1cccc(F)c1 | 5.6
25 | O=C(CCc1nc(-c2ccc(O)cn2)no1)NC1=C(C(=O)O)CCCC1 | 2

biological target: Hydroxycarboxylic acid receptor 2 (Homo sapiens) (UniProt Q8TDS4); test: Displacement of [3H]niacin from human niacin receptor expressed in CHO-KI cells in presence of human serum; assay type: cell-based; details: not given
In short: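 Membranes from CHO-K1 cells stably expressing the niacin receptor; [3H]niacin displacement titrated with and without added human serum (serum level not stated); the serum shift is given as fold change. Values are means of two independent titrations, with calculated standard errors below 15%.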

Row | Structure (SMILES) | fold change (FC)
26 | O=C(CCc1nc(-c2ccc(F)cn2)no1)NC1=C(C(=O)O)CC(c2cc(F)cc(F)c2)CC1 (stereo not drawn) | 30
27 | O=C(CCc1nc(-c2ccc(F)cn2)no1)NC1=C(C(=O)O)CCCC1 | > 400
28 | NC(Cc1nc(-c2ccc(F)cn2)no1)C(=O)NC1=C(C(=O)O)CC(c2cc(F)cc(F)c2)CC1 (stereo not drawn) | 30
29 | NC(Cc1nc(-c2ccc(F)cn2)no1)C(=O)NC1=C(C(=O)O)CCCC1 (stereo not drawn) | > 400
30 | O=C(CCc1ccc2cc(O)ccc2c1)NC1=C(C(=O)O)CC(c2cc(F)cc(F)c2)CC1 (stereo not drawn) | > 400
31 | CCCC1CCC(NC(=O)CCc2ccc3cc(O)ccc3c2)=C(C(=O)O)C1 (stereo not drawn) | > 400

Second part, the compound after the results:

Row | fold change (FC) | Structure (SMILES)
32 | 100 | O=C(CCc1ccc2cc(O)ccc2c1)NC1=C(C(=O)O)CC(c2cccnc2F)CC1 (stereo not drawn)
33 | 200 | Cn1nccc1C1CCC(NC(=O)CCc2ccc3cc(O)ccc3c2)=C(C(=O)O)C1 (stereo not drawn)
34 | > 400 | Cn1cc(C2CCC(NC(=O)CCc3ccc4cc(O)ccc4c3)=C(C(=O)O)C2)cn1 (stereo not drawn)
35 | > 400 | O=C(CCc1ccc2cc(O)ccc2c1)NC1=C(C(=O)O)CC(c2cccc(F)c2)CC1 (stereo not drawn)
36 | > 400 | O=C(CCc1ccc2cc(O)ccc2c1)NC1=C(C(=O)O)CC(c2ccccc2F)CC1 (stereo not drawn)
37 | 90 | O=C(CCc1ccc2cc(O)ccc2c1)NC1=C(C(=O)O)CC(c2ccc(F)nc2)CC1 (stereo not drawn)

test system: not listed separately; test: Clearance in rat plasma; assay type: ADME, organism-based; details: not given

Row | Structure (SMILES) | clearance [mL/min/kg]
38 | NC(Cc1nc(-c2ccc(F)cn2)no1)C(=O)NC1=C(C(=O)O)CC(c2cc(F)cc(F)c2)CC1 (stereo not drawn) | 2.3

test system: not listed separately; test: Cmax in mouse plasma; assay type: ADME, organism-based; details: not given

Row | Structure (SMILES) | Cmax [µM]
39 | O=C(CCc1ccc(-c2ccc(O)cc2)cc1)NC1=C(C(=O)O)CC(c2cccnc2F)CC1 (stereo not drawn) | 1.2
40 | NC(Cc1nc(-c2ccc(F)cn2)no1)C(=O)NC1=C(C(=O)O)CCCC1 (stereo not drawn) | 16
41 | O=C(CCc1ccc(-c2ccc(O)cc2)cc1)Nc1ccccc1C(=O)O | 4
42 | C[C@H]1CC(NC(=O)CCc2nc(-c3ccc(O)cn3)no2)=C(C(=O)O)C[C@H]1c1cccc(F)c1 | 0.3
43 | O=C(CCc1nc(-c2ccc(O)cn2)no1)NC1=C(C(=O)O)CCCC1 | 3.9
